Measurements from different studies.
Lines come from different studies, so protocols differ.
Target: Testis-specific serine/threonine-protein kinase 1 (TSSK1B, Homo sapiens, UniProt Q9BXA7)
Sequence (Q9BXA7 1-367, as in one of the studies): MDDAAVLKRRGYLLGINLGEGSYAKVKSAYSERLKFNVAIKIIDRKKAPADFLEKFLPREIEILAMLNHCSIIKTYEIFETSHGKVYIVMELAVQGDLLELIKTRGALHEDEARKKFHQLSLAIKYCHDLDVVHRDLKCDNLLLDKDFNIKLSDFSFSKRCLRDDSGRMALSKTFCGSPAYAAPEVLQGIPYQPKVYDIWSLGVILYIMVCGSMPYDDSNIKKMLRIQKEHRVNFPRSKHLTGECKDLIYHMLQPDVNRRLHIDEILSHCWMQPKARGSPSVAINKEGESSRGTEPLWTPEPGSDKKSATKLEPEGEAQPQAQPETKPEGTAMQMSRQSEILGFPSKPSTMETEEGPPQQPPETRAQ

The inhibition of `CCOc1cc(-c2nncn2C)ccc1Nc1ncc2cc(C)nc(NCC(C)(C)C)c2n1` is reported as under 15% (enzyme activity, inhibitor, FRET; 1 µM).
For `CCOCCn1cc(C(=O)Nc2ccc(-n3nc(-c4cccnc4)cc3C(F)(F)F)cn2)ccc1=O`, the remaining binding was 100% (cell-free assay, competition with immobilised ligand; 1 µM).
With `CCN(CC)CCNC(=O)c1c(C)[nH]c(/C=C2\C(=O)Nc3ccc(F)cc32)c1C` the inhibition was 20% (enzyme activity, inhibitor; 10 µM).
`COc1cc(-c2cn(C3CCc4c(F)cccc4N(CC(F)(F)F)C3=O)nn2)ccc1-n1cnc(C)c1` (stereo not drawn) gave a remaining binding of 100% (cell-free assay, competition with immobilised ligand; 1 µM).
`COc1cc(Nc2cnc(C#N)c(O[C@H](C)CN(C)C)n2)ncc1-c1cnn(C)c1` has a remaining activity of 72% (enzyme activity, inhibitor, radiometric; 1 µM).
The inhibition of `CN(C)C1CCN(CC#Cc2nn(C3CCCC3)c3nc(NCc4ccccc4)ncc23)C1` (stereo not drawn) is reported as -8% (enzyme activity, inhibitor, FRET; 10 µM).
`COc1cc2ncnc(Nc3ccc(Oc4ccccc4)cc3C)c2cc1OC` has an inhibition of 2% (enzyme activity, inhibitor; 1 µM).
The remaining binding of `O=S(=O)(NC1CCC(c2cc(F)ccc2F)(S(=O)(=O)c2ccc(Cl)cc2)CC1)C(F)(F)F` (stereo not drawn) is reported as 100% (cell-free assay, competition with immobilised ligand; 1 µM).
`COc1cc(/C=C/C(=O)CC(=O)/C=C/c2ccc(O)c(OC)c2)ccc1O` has an activity vs control of 106% (enzyme activity, inhibitor; 1 µM).
The inhibition of `CCCS(=O)(=O)Nc1ccc(F)c(C(=O)c2c[nH]c3ncc(-c4ccc(Cl)cc4)cc23)c1F` is reported as under 10% (enzyme activity, inhibitor; 1 µM).
For `Nc1ncnc2occ(-c3ccc(NC(=O)Nc4cc(C(F)(F)F)ccc4F)cc3)c12`, the remaining signal was 52% (cell-free assay, inhibitor; 20 µM).
`O=C1NC(=O)c2cc(Nc3ccc(F)cc3)c(Nc3ccc(F)cc3)cc21` has a remaining signal of 90.2% (cell-free assay; 0.5 µM).
`CC(C)(C)c1nc(-c2cccc(NS(=O)(=O)c3c(F)cccc3F)c2F)c(-c2ccnc(N)n2)s1` gave a remaining activity of 84% (enzyme activity, inhibitor, radiometric; 1 µM).
The remaining binding of `N#Cc1ccc(Nc2ccc3[nH]c(=O)[nH]c3c2)c(Cl)c1` is reported as 56% (cell-free assay, competition with immobilised ligand; 1 µM).
The remaining activity of `O=C(Nc1cnn(-c2csc(C(=O)NC3COC3)c2)c1)Nc1c(F)cccc1Cl` is reported as 107% (enzyme activity, inhibitor; 5 µM).
With `CNC(=O)c1cc(Oc2ccc(NC(=O)Nc3ccc(Cl)c(C(F)(F)F)c3)cc2)ccn1` the inhibition was -6% (enzyme activity, inhibitor; 0.3 µM).
The remaining binding of `CC(=O)C1=C(C)N(c2cccc(C(F)(F)F)c2)C(=O)N[C@@H]1c1ccc(C#N)nc1` is reported as 100% (cell-free assay, competition with immobilised ligand; 1 µM).
`CNc1cccc2cc(C(=O)Nc3ccc(C(=O)O)cc3)c(=O)[nH]c12` has an inhibition of 2.1% (enzyme activity, inhibitor; 10 µM).
`Cc1nc(N2CC[C@@H](O)C2)ncc1-c1cc(C(F)(F)F)cc2[nH]ncc12` gave a remaining binding of 98% (binding, competition with immobilised ligand; 1 µM).
For `Cc1cnc(NC2CCOCC2)nc1-n1cnc(C(=O)NC(CN)c2cc(F)cc(Cl)c2)c1` (stereo not drawn), the remaining activity was 55% (enzyme activity, inhibitor, radiometric; 1 µM).
`Cc1c(NC(=O)c2cc(C(N)=O)nc3cc(F)ccc23)c(C(F)(F)F)nn1Cc1ccc(C(C)(C)C)cc1` gave a remaining binding of 100% (cell-free assay, competition with immobilised ligand; 1 µM).
For `Cc1ccc(Nc2nccc(N(C)c3ccc4c(C)n(C)nc4c3)n2)cc1S(N)(=O)=O`, the inhibition was 1% (enzyme activity, inhibitor; 10 µM).
For `COc1cc(Cl)c(C(=O)N[C@@H](CN[C@H]2CC[C@@H](N)CC2)Cc2ccc(C#N)cc2)cc1-c1ccc(CN[C@H](C)c2ccc(C)cc2)o1`, the remaining activity was 101% (enzyme activity, inhibitor; 1 µM).
`O=C1Nc2ccc(Cl)cc2C1=Cc1cc(Cl)c(O)c(Cl)c1` gave a remaining signal of 88.2% (cell-free assay; 0.5 µM).
